From ChEMBL document CHEMBL1914423, “New imidazo[2,1-b]thiazole derivatives: synthesis, in vitro anticancer evaluation, and in silico studies” (Eur J Med Chem, 2011) come the findings set out here.

Usually IC50 stands for the concentration needed to halve the response being measured. Low values mean greater potency, high ones weaker potency. By GI50 is commonly meant the concentration at which growth is held to half of that of the control. As usually defined, the TGI is the concentration at which net growth stops.

Assay [1] concerns UACC-62. Kind of assay: Antiproliferative activity against human UACC62 cells after 48 hrs by MTT assay. Type of assay: functional, cell-based. Conditions: UACC-62, 48 h. On the technique in general: Formazan colour is commonly taken as a measure of viable cells.
Assay [2] concerns SK-MEL-2. Put plainly: Antiproliferative activity against human SK-MEL-2 cells after 48 hrs by MTT assay. The assay is classed as functional, cell-based. Conditions: SK-MEL-2, 48 h.
Assay [3] has as its system SK-MEL-5. Kind of assay: Antiproliferative activity against human SK-MEL-5 cells after 48 hrs by MTT assay. The assay is classed as functional, cell-based. Conditions: SK-MEL-5, 48 h.
In assay [4] the test system is M14. Kind of assay: Antiproliferative activity against human M14 cells after 48 hrs by MTT assay. Particulars: M14, 48 h. The assay is classed as functional, cell-based.
For assay [5], the system named is MDA-MB-435. Put plainly: Antiproliferative activity against human MDA-MB-435 cells after 48 hrs by MTT assay. Type of assay: functional, cell-based. Conditions: MDA-MB-435, 48 h.
The subject of assay [6] is UACC-257. Kind of assay: Antiproliferative activity against human UACC257 cells after 48 hrs by MTT assay. Type of assay: functional, cell-based. Particulars: UACC-257, 48 h.
Assay [7] deals with SK-OV-3. Put plainly: Anticancer activity against human SKOV3 cells after 48 hrs by SRB assay. The assay is classed as functional. Conditions: SK-OV-3, 48 h.
For assay [8], the system named is BT-549. Put plainly: Anticancer activity against human BT549 cells after 48 hrs by SRB assay. Type of assay: functional. Particulars: BT-549, 48 h. An outline of the steps:
(§1)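 NCI five-dose screen. Cells in RPMI 1640 with 5% FBS and 2 mM L-glutamine, seeded at 5000–40,000 cells/well according to doubling time, then pre-incubated 24 h at 37 °C in 5% CO2. Drugs dissolved in DMSO, five concentrations by 10-fold or 1/2-log dilution. Cells fixed with TCA, SRB-stained, A515 read. IC50 solved from [(Ti−Tz)/(C−Tz)]×100 = 50.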
Background: The SRB assay estimates cell density from bound dye.

Assay [9] concerns 786-0. Put plainly: Anticancer activity against human 786-0 cells after 48 hrs by SRB assay. Conditions: 786-0, 48 h. Type of assay: functional. In a few lines:
as §1

Where [10] appears, read: read-out: LC50 (the source's name).

Where only a bound is given, the exact number is not on record here.

For `O=C(NCCNc1nccc(-c2c(-c3cccc(O)c3)nc3sccn23)n1)c1ccccc1`, the IC50 in [1] was determined as 211 nM; in assay [2] it was 2940 nM; in assay [3] it was 4150 nM; in [4], 434 nM; in [5] it was 578 nM; in [6] it was 489 nM.
Consider `O=C(NCCNc1nccc(-c2c(-c3cccc(O)c3)nc3sccn23)n1)c1ccccc1O`, for which the GI50 in assay [7] stood at 4310 nM; in assay [8] it was 4740 nM; in assay [9], 6250 nM. The concentration for total growth inhibition (TGI) in [7] was determined as 39700 nM; in assay [8] it was 34900 nM; in assay [9] it was 43100 nM. Besides, the CC50 in assay [7] (setting [10]), in [8] (setting [10]) and in [9] (setting [10]) was greater than 100000 nM throughout. Further, the IC50 in assay [1] came out at 161 nM; in [3] it was 1220 nM; in assay [4], 335 nM; in assay [5] it was 433 nM; in [6], 651 nM.
